# Results from publication PMC3961596 (Advances in Therapy, 2014).
# Experiments:
# [1] = system: urinary glucose excretion; details: healthy subjects; cited from earlier work
# [2] = Single ascending dose; format: in vivo, human; details: for Cmax / Tmax / k el / Vd/F / half-life: human, plasma, po; for k el: λz
# Method in brief: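 Healthy Japanese men received a single oral dose (1–25 mg) or placebo with 200 mL water under fasting conditions. The 5 mg group was redosed preprandially 8 days later, followed by a standardized ~630 kcal meal. Plasma and urine were collected to 48 h (96 h at 15 and 25 mg) and assayed by HPLC–MS/MS (urine LLOQ 0.5 ng/mL). Analysis was noncompartmental: AUClast by trapezoidal rule, AUCinf extrapolated. Dose proportionality used a power model; food effect used preprandial/fasting geometric mean ratios with 90% CI (mixed model).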
# [3] = 7-day multiple ascending dose; format: in vivo, human; details: for mean daily urinary luseogliflozin excretion rate (% of daily dose): Days 1–7, range; for mean urinary luseogliflozin excretion rate: Days 1–11 (96 h after the last administration); for AUC / AUC(0-inf): po
# Method in brief: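 In healthy Japanese men, 5 or 10 mg/day or placebo was given orally for 7 days with 200 mL water just before breakfast, with a standardized ~630 kcal meal on Days 1 and 7. Heparin plasma was sampled to 12 h after the first dose, predose on Days 2–7, and to 96 h after the last dose. Plasma and urine were assayed by HPLC–MS/MS, and parameters derived noncompartmentally (AUCinf Day 1, AUC0–24 Day 7); accumulation was assessed by comparing these.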
# [4] = system: urinary glucose excretion; test: SAD study: urinary glucose excretion; format: in vivo, human
# Method in brief: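 After a single oral fasting dose (1–25 mg) or placebo, urine was pooled over 24 h predose and over intervals from 0–2 to 24–48 h post-dose, extended to 96 h for 15 and 25 mg. Aliquots were kept at 4 °C, and glucose was measured on an automated analyzer. UGE (g) was computed per collection period and as 24-h cumulative.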
# [5] = system: urinary glucose excretion; test: MAD study: urinary glucose excretion; format: in vivo, human; details: for mean daily UGE (range): administration days 1–7
# Method in brief: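 Subjects took 5 or 10 mg/day or placebo orally for 7 days before breakfast. Urine was pooled over 24 h predose, over 2-h intervals to 16 h and 16–24 h on Days 1 and 7, and every 24 h on other days through Day 14. Glucose was measured on an automated analyzer; daily and 24-h cumulative UGE (g) were derived. Groups were compared with placebo by ANCOVA, with baseline glucose as covariate.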
# [6] = system: plasma glucose; test: Plasma glucose concentrations in the SAD and MAD studies; format: in vivo, human; details: healthy subjects, vs placebo
# [7] = system: healthy male Japanese subjects; test: Assessment of safety in the SAD and MAD studies; format: in vivo, human
# [8] = system: SGLT2; details: read-out: 50% inhibitory concentration (IC50) for SGLT2; cited from earlier work
# [9] = system: SGLT1; details: cited from earlier work
# [10] = animal study; cited from earlier work
# [11] = SAD, 5 mg, N = 8, estimated value (90% CI)
# [12] = both studies (SAD 1–25 mg, MAD 5 or 10 mg/day 7 days)
compound,measurement,setting,value
CCOc1ccc(Cc2cc([C@@H]3O[C@H](CO)[C@@H](O)[C@H](O)[C@H]3O)ccc2Cl)cc1 [dapagliflozin],maximum amount of daily UGE after multiple dose,[1],50 to 55 g/day
same,maximum amount of daily UGE after single dose,[1],approximately 70 g/day
OC[C@H]1O[C@@H](c2ccc(Cl)c(Cc3ccc(O[C@H]4CCOC4)cc3)c2)[C@H](O)[C@@H](O)[C@@H]1O [empagliflozin],maximum amount of daily UGE after multiple dose,[1],50 to 55 g/day
same,maximum amount of daily UGE after single dose,[1],approximately 70 g/day
Cc1ccc([C@@H]2O[C@H](CO)[C@@H](O)[C@H](O)[C@H]2O)cc1Cc1ccc(-c2ccc(F)cc2)s1 [canagliflozin],maximum amount of daily UGE after multiple dose,[1],50 to 55 g/day
same,maximum amount of daily UGE after single dose,[1],approximately 70 g/day
OC[C@H]1O[C@@H](c2ccc(F)c(Cc3cc4ccccc4s3)c2)[C@H](O)[C@@H](O)[C@@H]1O [ipragliflozin],maximum amount of daily UGE after multiple dose,[1],50 to 55 g/day
same,maximum amount of daily UGE after single dose,[1],approximately 70 g/day
"CCOc1ccc(Cc2cc([C@@H]3S[C@H](CO)[C@@H](O)[C@H](O)[C@H]3O)c(OC)cc2C)cc1 [luseogliflozin, (1S)-1,5-anhydro-1-[5-(4-ethoxybenzyl)-2-methoxy-4-methylphenyl]-1-thio-D-glucitol]",effect of food on pharmacokinetics,"[2]; SAD, 5 mg preprandial vs fasting",food had little effect on luseogliflozin pharmacokinetics
same,AUCinf ratio preprandial/fasting,[2]; [11],105 (101–110) %
same,AUClast ratio preprandial/fasting,[2]; [11],105 (101–109) %
same,C max ratio preprandial/fasting,[2]; [11],107 (89.9–127) %
same,mean plasma concentration as % of C max,"[2]; SAD, by 48 h after administration",2–3%
same,dose proportionality,"[2]; SAD, dose range 1–25 mg",dose proportionality was observed
same,mean urinary luseogliflozin excretion rate (% of each dose),"[2]; SAD, single administration, fasting, range over doses",3.36–4.40%
same,CL/F,"[2]; SAD, single oral 1 mg, fasting, N = 3, mean ± SD",3.02 ± 0.489 L/h
same,CL/F,"[2]; SAD, single oral 3 mg, fasting, N = 8, mean ± SD",3.16 ± 0.744 L/h
same,CL/F,"[2]; SAD, single oral 5 mg, fasting, N = 8, mean ± SD",2.80 ± 0.465 L/h
same,CL/F,"[2]; SAD, single oral 5 mg, preprandial, N = 8, mean ± SD",2.64 ± 0.362 L/h
same,CL/F,"[2]; SAD, single oral 9 mg, fasting, N = 8, mean ± SD",2.98 ± 0.326 L/h
same,CL/F,"[2]; SAD, single oral 15 mg, fasting, N = 8, mean ± SD",2.99 ± 0.483 L/h
same,CL/F,"[2]; SAD, single oral 25 mg, fasting, N = 8, mean ± SD",2.99 ± 0.436 L/h
same,Cmax,[2]; 1 mg,38.2 ± 4.86 ng/mL
same,Tmax,[2]; 1 mg,0.667 ± 0.289 h
same,k el,"[2]; 1 mg, SAD, single oral 1 mg, fasting, N = 3, mean ± SD",1.85e-05 s⁻¹
same,Cmax,[2]; 3 mg,116 ± 24.6 ng/mL
same,Tmax,[2]; 3 mg,0.75 ± 0.267 h
same,k el,"[2]; 3 mg, SAD, single oral 3 mg, fasting, N = 8, mean ± SD",2.11e-05 s⁻¹
same,Cmax,[2]; 5 mg,187 ± 27.3 ng/mL
same,Tmax,[2]; 5 mg,1.06 ± 0.496 h
same,Vd/F,[2]; 5 mg,38.9 ± 4.97 L
same,half-life,[2]; 5 mg,10.3 ± 1.02 h
same,k el,"[2]; 5 mg, SAD, single oral 5 mg, fasting, N = 8, mean ± SD",2.01e-05 s⁻¹
same,Cmax,[2]; 9 mg,312 ± 45.2 ng/mL
same,Tmax,[2]; 9 mg,1.25 ± 0.598 h
same,k el,"[2]; 9 mg, SAD, single oral 9 mg, fasting, N = 8, mean ± SD",1.96e-05 s⁻¹
same,Vd/F,[2]; 15 mg,60.5 ± 31 L
same,half-life,[2]; 15 mg,13.8 ± 5.76 h
same,k el,"[2]; 15 mg, SAD, single oral 15 mg, fasting, N = 8, mean ± SD",1.57e-05 s⁻¹
same,Vd/F,[2]; 25 mg,54.7 ± 13.7 L
same,k el,"[2]; 25 mg, SAD, single oral 25 mg, fasting, N = 8, mean ± SD",1.56e-05 s⁻¹
same,Tmax,[2]; male,0.667 to 2.25 h
same,half-life,[2]; male,9.23 to 13.8 h
same,Vd/F,"[2]; male, 1 mg",45.3 ± 6.88 L
same,half-life,"[2]; male, 1 mg",10.4 ± 0.552 h
same,Vd/F,"[2]; male, 3 mg",41.4 ± 7.17 L
same,half-life,"[2]; male, 3 mg",9.23 ± 0.95 h
same,Cmax,"[2]; male, 5 mg",205 ± 53.5 ng/mL
same,Tmax,"[2]; male, 5 mg",0.75 ± 0.535 h
same,Vd/F,"[2]; male, 5 mg",38.7 ± 4.11 L
same,half-life,"[2]; male, 5 mg",9.72 ± 1.17 h
same,Vd/F,"[2]; male, 9 mg",42.4 ± 5.4 L
same,Cmax,"[2]; male, 15 mg",544 ± 143 ng/mL
same,Cmax,"[2]; male, 25 mg",721 ± 123 ng/mL
same,mean daily urinary luseogliflozin excretion rate (% of daily dose),"[3]; MAD, 5 mg",3.74–4.69%
same,mean urinary luseogliflozin excretion rate,"[3]; MAD, 5 mg",4.58%
same,CL/F,"[3]; MAD, 5 mg/day oral before breakfast, Day 1, N = 8, mean ± SD",2.72 ± 0.648 L/h
same,CL/F,"[3]; MAD, 5 mg/day oral before breakfast, Day 7, N = 8, mean ± SD",2.61 ± 0.537 L/h
same,mean daily urinary luseogliflozin excretion rate (% of daily dose),"[3]; MAD, 10 mg",3.58–4.23%
same,mean urinary luseogliflozin excretion rate,"[3]; MAD, 10 mg",4.12%
same,CL/F,"[3]; MAD, 10 mg/day oral before breakfast, Day 1, N = 8, mean ± SD",3.05 ± 0.628 L/h
same,CL/F,"[3]; MAD, 10 mg/day oral before breakfast, Day 7, N = 8, mean ± SD",3.00 ± 0.612 L/h
same,accumulation potential,"[3]; MAD, 7 days, AUCinf Day 1 vs AUCτ Day 7",No accumulation potential
same,"trough concentrations, steady state","[3]; MAD, value just before each administration",reached a steady state by Day 7
same,AUC,"[3]; human, plasma, 5 mg/day",1980 ng·h/mL
same,AUC(0-inf),"[3]; human, plasma, 5 mg/day",1930 ng·h/mL
same,AUC,"[3]; human, plasma, 10 mg/day",3470 ng·h/mL
same,AUC(0-inf),"[3]; human, plasma, 10 mg/day",3430 ng·h/mL
same,half-life,"[3]; male, human, plasma, oral, mean T 1/2 after 7-day repeat administration (range), MAD, 5 and 10 mg/day, Day 7",9.14 to 10.7 h
same,increase in 24-h UGE between 1 and 5 mg,[4],2.7 fold
same,increase in 24-h UGE from 5 to 25 mg,[4],1.4 fold
same,maximum of mean UGE for 24 h,[4],approximately 70 g
same,mean UGE for 24 h after administration,[4]; 1 mg,18.9 g
same,mean UGE from 24 to 48 h after administration,[4]; 1 mg,2.53 g
same,mean UGE for 24 h after administration,[4]; 3 mg,36.8 g
same,mean UGE from 24 to 48 h after administration,[4]; 3 mg,12.5 g
same,mean UGE for 24 h after administration,[4]; 5 mg,50.2 g
same,mean UGE from 24 to 48 h after administration,[4]; 5 mg,21.3 g
same,mean UGE for 24 h after administration,[4]; 9 mg,54.3 g
same,mean UGE from 24 to 48 h after administration,[4]; 9 mg,37.5 g
same,mean UGE for 24 h after administration,[4]; 15 mg,60.7 g
same,mean UGE from 24 to 48 h after administration,[4]; 15 mg,48.4 g
same,mean UGE for 24 h after administration,[4]; 25 mg,70.9 g
same,mean UGE from 24 to 48 h after administration,[4]; 25 mg,62.7 g
same,mean daily UGE on Day 7,[5]; 5 mg,58.0 g
same,mean daily UGE (range),[5]; 5 mg,57.2 to 65.5 g
same,mean daily UGE on Day 7,[5]; 10 mg,62.7 g
same,mean daily UGE (range),[5]; 10 mg,62.7 to 76.9 g
same,mean daily UGE after the last administration,[5]; both 5 and 10 mg doses,about 60 g
same,effect on fasting plasma glucose levels,[6],did not produce clinically significant decreases in fasting plasma glucose levels
same,"changes in renal function test values, blood and urine electrolytes, body weight, vital signs, electrocardiography",[7]; MAD,no clinically significant changes
same,severity of AEs,[7]; MAD,mild and reversible
same,AE diarrhoea,"[7]; MAD, 10 mg",1 subject
same,AE occult blood positive,"[7]; MAD, 10 mg",1 subject
same,subjects with AEs,"[7]; MAD, 16 subjects received luseogliflozin",2 subjects
same,Escherichia coli and Klebsiella oxytoca in urine,"[7]; MAD, after drug administration",less than 10^3 colony forming units/mL
same,"changes in renal function test values, blood and urine electrolytes",[7]; SAD,no clinically significant changes
same,severity of AEs,[7]; SAD,"mild, reversible, and did not appear to be dose-related"
same,AE occult blood positive,"[7]; SAD, 3 mg",2 subjects
same,AE beta 2 microglobulin urine increased,"[7]; SAD, 9 mg",1 subject
same,AE diarrhoea,"[7]; SAD, 25 mg",1 subject
same,AE urethritis,"[7]; SAD, 25 mg",1 subject
same,subjects with AEs,"[7]; SAD, 43 subjects received luseogliflozin",7 subjects
same,hypoglycemia,[7]; [12],no cases of hypoglycemia
same,serious AEs or AEs leading to discontinuation,[7]; [12],no serious AEs or AEs leading to discontinuation were observed
same,IC50,[8],2.26 nM
same,selectivity: SGLT2 IC50 lower than IC50 for SGLT1,[9],"1,765 fold"
same,concentration in the kidney vs plasma,[10],higher concentration in the kidney than in the plasma
